# According to ChEMBL document CHEMBL4431303, “Minor Pyranonaphthoquinones from the Apothecia of the Lichen Ophioparma ventosa” (J Nat Prod, 2016):
# Active and inactive are the calls of the source. The rule behind the calls is not given here.
# Assays:
# [1] = Antioxidant activity after 5 mins by NBT assay; format: functional
# How it was run: (§1)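 Nonenzymatic superoxide scavenging read in 96-well plates. Final mixture: NADH 78 μM, NBT 50 μM, PMS 10 μM, test compound at 350, 116, 39 and 13 μM. Reagents in 16 mM Tris-HCl pH 8, compounds in DMSO. After 5 min at room temperature, absorbance at 560 nm against a no-PMS blank. IC50 taken from steady-state percent inhibition per dilution. Ascorbic acid as positive control. Triplicates averaged.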
# [2] = system: HaCaT; assay: Cytotoxicity against human HaCaT cells assessed as cell growth inhibition incubated for 72 hrs by MTT assay; format: functional, cell-based
# [3] = Antioxidant activity assessed as superoxide anion radical scavenging activity after 5 mins by spectrophotometric analysis; format: functional; how it was run: as §1
# [4] = Antioxidant activity assessed as DPPH radical scavenging activity after 5 mins by spectrophotometric analysis; format: functional
# [5] = system: B16; assay: Cytotoxicity against mouse B16 cells assessed as cell growth inhibition incubated for 72 hrs by MTT assay; format: functional, cell-based; settings: B16, 72 h
# [6] = system: PC-3; assay: Cytotoxicity against human PC3 cells assessed as cell growth inhibition; format: functional, cell-based
# How it was run: (§2)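 Inhibition of proliferation tested on a panel of human lines: Huh7D12 (differentiated hepatocellular carcinoma), Caco 2 (differentiating colorectal adenocarcinoma), MDA-MB-231 (breast carcinoma), HCT-116 (actively proliferating colorectal carcinoma), PC3 (prostate carcinoma) and NCI-H2 (lung carcinoma). Diploid skin fibroblasts served as the normal control line. Result reported as IC50.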
# [7] = system: Fibroblast; assay: Cytotoxicity against human Fibroblasts assessed as cell growth inhibition; format: cell-based; how it was run: as §2
# [8] = system: Caco-2; assay: Cytotoxicity against human Caco2 cells assessed as cell growth inhibition; format: functional, cell-based
# [9] = system: MDA-MB-231; assay: Cytotoxicity against human MDA-MB-231 cells assessed as cell growth inhibition; format: functional, cell-based
# [10] = Cytotoxicity against human Huh7D12 cells assessed as cell growth inhibition; format: functional, cell-based; settings: Huh-7D12
# [11] = system: HCT-116; assay: Cytotoxicity against human HCT116 cells assessed as cell growth inhibition; format: functional, cell-based; how it was run: as §2
# [12] = Cytotoxicity against human NCI-H2 cells assessed as cell growth inhibition; format: functional, cell-based; how it was run: as §2
IC50 [1] [µM],IC50 [3] [µM],IC50 [4],SMILES,IC50 [2] [nM],IC50 [5] [nM],inhibition [3],IC50 [6] [nM],IC50 [7] [µM],IC50 [8] [nM],IC50 [9] [nM],IC50 [10] [nM],IC50 [11] [nM],IC50 [12] [nM]
49.9,50,Not Active,COC1=CC(=O)c2c(O)c3c(c(O)c2C1=O)[C@@H]1O[C@@H](C)C[C@@H]1OC3=O,> 10000,> 10000,–,–,–,–,–,–,–,–
6.1,–,Not Active,COC1=CC(=O)c2c(O)c3c(c(O)c2C1=O)[C@@H](OC)[C@H](C)OC3=O,–,–,Active,–,–,–,–,–,–,–
1.9,–,> 500 µg/mL,COC1=CC(=O)c2c(O)c3c(c(O)c2C1=O)C[C@H](C)OC3=O,14200,2400,Active,4000,4,4000,10000,3000,2600,2500
22.1,–,–,O=C1O[C@H]([C@@H](O)CO)C(O)=C1O [ASCORBIC ACID],–,–,Active,–,–,–,–,–,–,–
–,–,–,COc1cccc2c1C(=O)c1c(O)c3c(c(O)c1C2=O)C[C@@](O)(C(=O)CO)C[C@@H]3O[C@H]1C[C@H](N)[C@H](O)[C@H](C)O1 [DOXORUBICIN],530,430,–,90,0.04,30,30,60,80,40
–,–,–,CC(=O)O[C@H]1C(=O)[C@@]2(C)[C@H]([C@H](OC(=O)c3ccccc3)[C@]3(O)C[C@H](OC(=O)[C@H](O)[C@@H](NC(=O)c4ccccc4)c4ccccc4)C(C)=C1C3(C)C)[C@]1(OC(C)=O)CO[C@@H]1C[C@@H]2O [PACLITAXEL],–,–,–,4,> 0.25,14,21,8,3,20
–,–,–,CC[C@H](CO)Nc1nc(NCc2ccccc2)c2ncn(C(C)C)c2n1 [SELICICLIB],–,–,–,–,7,–,–,–,–,18000
–,–,–,CC[C@]1(O)C[C@H]2CN(CCc3c([nH]c4ccccc34)[C@@](C(=O)OC)(c3cc4c(cc3OC)N(C=O)[C@H]3[C@@](O)(C(=O)OC)[C@H](OC(C)=O)[C@]5(CC)C=CCN6CC[C@]43[C@@H]65)C2)C1 [VINCRISTINE],650,500,–,–,–,–,–,–,–,–

SMILES,IC50 [1] [µM],IC50 [3] [µM],IC50 [4],IC50 [2] [nM],IC50 [5] [nM],inhibition [3],IC50 [6] [nM],IC50 [7] [µM],IC50 [8] [nM],IC50 [9] [nM],IC50 [10] [nM],IC50 [11] [nM],IC50 [12] [nM]
O=C(O)c1cc(O)c(O)c(O)c1 [GALLIC ACID],–,–,7.2 µg/mL,–,–,–,–,–,–,–,–,–,–
